These results are taken from ChEMBL document CHEMBL1127750, “Enhancement of iron excretion via monoanionic 3-hydroxypyrid-4-ones” (1994).

Experiment [1] concerns Rattus norvegicus. The experiment can be described thus: The treatment period of compound (microg of Fe/h) for biliary excretion of Iron after intravenous administration to the rats. The format is functional, Bile. The essentials:
(§1)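 Normal (untreated) rats under pentobarbital anesthesia, bile duct cannulated with PE-10 tubing. Bile collected 30 min for the control rate, then chelator given 0.2 mmol/kg iv by tail vein in deionized water, pH about 7 with sodium bicarbonate, and bile collected a further 2 h. Bile mass measured and iron determined by atomic absorption spectrometry; rate expressed per hour. Controls received pentobarbital only.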

Experiment [2] deals with Rattus norvegicus. The experiment is described as follows: The treatment period of compound (microg of Fe/15h) for urinary excretion of Iron after peroral administration to the rats. The format is functional, Urine. The essentials: (§2)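 Unloaded normal rats in metabolic cages act as their own controls. Food is withdrawn at 5 p.m. on both days. Control day: 1 mL distilled water po, urine collected until 8 a.m. (15 h), food returned, urine analyzed for iron. Treatment day: chelator 1 mmol/kg po in 1 mL distilled water, then another 15 h urine collection for iron analysis.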

Experiment [3] relates to Rattus norvegicus. The experiment is described as follows: The treatment period of compound (microg of Fe/15h) for urinary excretion of Iron after intravenous administration to the rats. Format: functional, Urine. The essentials:
(§3)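 Unloaded normal rats, each serving as its own control, housed in metabolic cages. Control day: 1 mL distilled water/200 g body weight iv, urine collected 15 h (5 p.m.–8 a.m.) and analyzed for iron. Next day: chelator 0.2 mmol/kg iv by tail vein under ether anesthesia in 1 mL deionized water, pH about 7 with sodium bicarbonate; urine again collected 15 h for iron.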

The test system of experiment [4] is Rattus norvegicus. The experiment is described as follows: The control period of compound (microg of Fe/15h) for urinary excretion of Iron after intravenous administration to the rats. Format: functional, Urine. The essentials: as §3
The test system of experiment [5] is Rattus norvegicus. The experiment is described as follows: The control period of compound (microg of Fe/h) for biliary excretion of Iron after intravenous administration to the rats. The format is functional, Bile. The essentials:
as §1

Experiment [6] has as its system Rattus norvegicus. The experiment is described as follows: The control period of compound (microg of Fe/15h) for urinary excretion of Iron after peroral administration to the rats. Format: functional, Urine. Summed up: as §2

For `Cn1cc(O)c(=O)cc1C(=O)O`, the Treatment period in experiment [1] is 5.87; in experiment [2], 6740 ng of Fe/15 h; in experiment [3] it was 6830 ng of Fe/15 h. In addition, the Control period in experiment [4] is 410 ng of Fe/15 h; in experiment [5] it was 0.34; in experiment [6] it was 497 ng of Fe/15 h.

Turning to `O=C(O)c1cc(=O)c(O)co1`, the Treatment period in experiment [1] is 0.46. Moreover, the Control period in experiment [5] is given as 0.35.

For `O=c1cc(CO)n(CCS(=O)(=O)O)cc1O`, the Treatment period was 9.96 in experiment [1], 350 ng of Fe/15 h in experiment [2] and 2200 ng of Fe/15 h in experiment [3]. The Control period in experiment [4] is 504 ng of Fe/15 h; in experiment [5], 0.35; in experiment [6] it was 296 ng of Fe/15 h.

`Cc1c(O)c(=O)ccn1C` [DEFERIPRONE]: the Treatment period in experiment [1] is 4.78; in experiment [2], 17400 ng of Fe/15 h; in experiment [3], 8370 ng of Fe/15 h. In addition, the Control period in experiment [4] was 490 ng of Fe/15 h; in experiment [5], 0.36; in experiment [6], 400 ng of Fe/15 h.

`O=c1cc(CO)occ1O` [KOJIC ACID]: the Treatment period in experiment [1] was 0.28. The Control period in experiment [5] amounted to 0.31.
